hERG protect – compounds protecting human hERG from proarrhythmic drug block; activation (rescue from dofetilide block), less the hit threshold, % at 10 µM; hit rate 0.51% among 310,000; AID 1511; CHO-hERG, FluxOR thallium flux, dofetilide IC70 present;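 active = activation above the mean of controls blocked by dofetilide plus 5 SD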;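 note: thallium influx through hERG after potassium depolarization seen as dye fluorescence rise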
Kir21 inh – blocks the mouse Kir2.1 inward-rectifier potassium channel; HEK293-Kir2.1, FluxOR thallium flux fluorescence; active compounds read low; B-score at 10 µM; P35561; hit rate 0.85% among 310,000;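 active = fluorescence ratio B-score at or below minus 3 SD of library scores, with starting-brightness B-score within 2 SD, cut at about -4.2 in these data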;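 note: channel flux triggered by added potassium and thallium sulfate stimulus; B-score of peak minus minimum fluorescence over baseline after thallium stimulus; more negative B-score means stronger Kir2.1 block with less thallium influx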
KCNQ1 block – human KCNQ1 channel inhibition; CHO-K1 KCNQ1, FluxOR thallium flux fluorescence; active compounds read high; B-score at 10 µM; hit rate 1.3% among 310,000;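 active = compounds whose thallium flux B-score, printed positive for inhibition, exceeds three library SD while starting fluorescence stays within three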;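 note: channel opened by potassium depolarization with thallium stimulus after 20 min compound exposure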
KCNK3 inh – human KCNK3 channel inhibition, primary screen. O14649. CHO-KCNK3 thallium flux, FluxOR fluorescence; active compounds read low. B-score at 10 µM. hit rate 0.84% among 340,000. AID 602410;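 active = B-score under library mean minus 4 SD, starting fluorescence ratio at most library mean plus 5 SD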;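 note: more negative B-score means stronger inhibition of thallium flux through KCNK3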
Target sequence (O14649 whole entry, looked up): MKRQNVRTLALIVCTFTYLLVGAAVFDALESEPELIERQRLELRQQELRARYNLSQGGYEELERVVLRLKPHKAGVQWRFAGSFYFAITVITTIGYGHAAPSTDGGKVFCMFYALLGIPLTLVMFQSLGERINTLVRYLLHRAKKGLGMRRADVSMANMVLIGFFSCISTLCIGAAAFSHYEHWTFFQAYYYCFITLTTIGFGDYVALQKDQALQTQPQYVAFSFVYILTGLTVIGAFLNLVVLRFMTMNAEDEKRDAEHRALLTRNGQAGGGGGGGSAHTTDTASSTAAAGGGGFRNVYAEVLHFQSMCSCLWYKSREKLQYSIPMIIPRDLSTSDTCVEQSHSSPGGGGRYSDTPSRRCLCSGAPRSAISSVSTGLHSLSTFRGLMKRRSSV
KCNQ1 act – potentiators or activators of human KCNQ1 potassium channel. P51787. CHO-K1 KCNQ1, thallium flux FluxOR fluorescence; active compounds read high. B-score at 10 µM. hit rate 0.35% among 310,000. AID 2648;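 active = fluorescence ratio B-score, a plate-corrected score, at least three library SD, with initial intensity B-score within 5 SD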
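System: CHO-K1 cells stably expressing KCNQ1 / Medium: assay buffer for compound exposure, DMSO matched across wells / Reagent: thallium- and potassium-containing depolarizing buffer / Compound: one concentration, matched DMSO / Incubation: 20 min compound pretreatment at room temperature / Measured by: kinetic FluxOR fluorescence, 10 s baseline plus 110 s post-stimulus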
KCNK9 inh – blocks the human KCNK9 two-pore domain potassium channel. Q9NPC2. HEK293 KCNK9, FluxOR thallium flux fluorescence; active compounds read low. B-score at 10 µM. hit rate 1.2% among 310,000;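 active = ratio B-score over 3 SD below the library mean, with starting fluorescence within 5 SD of its mean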;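 note: negative B-score means less thallium flux so channel inhibition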
Hits are given with their value. An excerpt weighted towards active compounds, which were near 3.7% of everything screened.

Screening NS(=O)(=O)c1ccc(CCNC(=O)c2ccccc2-c2ccccc2)cc1 returned hERG protect inactive, Kir21 inh inactive, KCNQ1 block inactive, KCNK3 inh inactive, KCNQ1 act inactive and KCNK9 inh inactive.
For CC1=C/C(=N\Nc2ccccc2[N+](=O)[O-])CC(C)(C)C1 the results were hERG protect inactive, Kir21 inh inactive, KCNQ1 block 7, KCNK3 inh inactive, KCNQ1 act inactive and KCNK9 inh inactive.
`Cc1ccc(NC(=O)COc2ccc(N(C)C(=O)C(C)(C)C)cc2)cc1S(=O)(=O)N1CCCCC1` gave KCNK3 inh inactive.
`COc1cccc(C(=O)Nc2cccc3c2ccc2cccn23)c1` gave hERG protect inactive, Kir21 inh inactive, KCNQ1 block inactive, KCNK3 inh inactive, KCNQ1 act inactive and KCNK9 inh inactive.
For CCN1CCN(c2cc(C(C)C)nc3c(-c4ccccc4)c(C)nn23)CC1 the results were hERG protect inactive, Kir21 inh -8.1, KCNQ1 block inactive, KCNK3 inh inactive, KCNQ1 act inactive and KCNK9 inh inactive.
Screening Cc1nc(N2CCCCC2)c2c(-c3cccs3)csc2n1 returned hERG protect inactive, Kir21 inh inactive, KCNQ1 block inactive, KCNK3 inh inactive, KCNQ1 act inactive and KCNK9 inh -7.3.
Screening Cc1sc(-n2c(C)cc(/C=C3\SC(=S)NC3=O)c2C)c(C#N)c1C returned hERG protect inactive, Kir21 inh inactive, KCNQ1 block inactive, KCNK3 inh inactive, KCNQ1 act 9 and KCNK9 inh inactive.
`CCn1c(COc2ccc(Cl)cc2)nnc1SCc1ccc(C#N)cc1` gave hERG protect inactive, Kir21 inh -4.8, KCNQ1 block inactive, KCNK3 inh inactive, KCNQ1 act inactive and KCNK9 inh inactive.
For c1ccc(COc2ccccc2CNC23CC4CC(CC(C4)C2)C3)cc1 the results were hERG protect inactive, Kir21 inh -9.77, KCNQ1 block inactive, KCNK3 inh inactive, KCNQ1 act inactive and KCNK9 inh inactive.
For O=C(CCS(=O)(=O)c1ccc(Br)s1)NC1CCCCCC1 the results were hERG protect inactive, Kir21 inh -11.3, KCNQ1 block inactive, KCNK3 inh inactive, KCNQ1 act inactive and KCNK9 inh inactive.
`CC[C@H](C)/C=C(C)/C=C/C(=O)Cc1cc(O)c(C)c(O)c1C=O` gave hERG protect inactive, Kir21 inh inactive, KCNQ1 block 11, KCNK3 inh -10.2, KCNQ1 act inactive and KCNK9 inh inactive.
`CCCc1cc(=O)[nH]c(SCC(=O)NN(c2ccccc2)c2ccccc2)n1` gave hERG protect inactive, Kir21 inh inactive, KCNQ1 block inactive, KCNK3 inh inactive, KCNQ1 act inactive and KCNK9 inh inactive.
Screening Cc1ccc(S(=O)(=O)NC(CC(C)C)C(=O)N2CCCC2)cc1 (stereo not drawn) returned hERG protect inactive, Kir21 inh inactive, KCNQ1 block inactive, KCNK3 inh inactive, KCNQ1 act inactive and KCNK9 inh inactive.
O=c1c(C(c2ccc(O)cc2)c2c(O)nc3n(c2=O)CCS3)c(O)nc2n1CCS2 was read as hERG protect 6.7, Kir21 inh inactive, KCNQ1 block inactive, KCNK3 inh inactive, KCNQ1 act inactive and KCNK9 inh inactive.
For CC(C)c1ccccc1NC(=O)CNC(C)c1ccc(F)cc1 (stereo not drawn) the results were hERG protect inactive, Kir21 inh -5.5, KCNQ1 block inactive, KCNK3 inh inactive, KCNQ1 act inactive and KCNK9 inh inactive.
`O=C(OCC(=O)N1CCCc2ccccc21)c1cccc(S(=O)(=O)N2CCOCC2)c1` gave hERG protect inactive, Kir21 inh inactive, KCNQ1 block inactive, KCNK3 inh inactive, KCNQ1 act inactive and KCNK9 inh inactive.
Screening CCCc1nc2ccc(NC(=O)c3cccs3)cc2c(=O)n1Cc1ccccc1Cl returned hERG protect inactive, Kir21 inh inactive, KCNQ1 block inactive, KCNK3 inh inactive, KCNQ1 act inactive and KCNK9 inh -6.77.
CCOC(=O)c1c(NC(C)=O)sc2c(OCC(O)CNC(C)(C)C)c(Br)ccc12 (stereo not drawn) was read as hERG protect inactive, Kir21 inh -6.1, KCNQ1 block inactive, KCNK3 inh inactive, KCNQ1 act inactive and KCNK9 inh inactive.
CCOC(=O)c1nn(-c2ccccc2)c(C#N)c1NC(=O)c1nn(CC)cc1Br was read as hERG protect inactive, Kir21 inh inactive, KCNQ1 block inactive, KCNK3 inh inactive, KCNQ1 act inactive and KCNK9 inh inactive.
For CCOC(=O)C1CCN(C(=O)Nc2cccc(Cl)c2)CC1 the results were hERG protect inactive, Kir21 inh inactive, KCNQ1 block inactive, KCNK3 inh inactive, KCNQ1 act inactive and KCNK9 inh inactive.
For Cc1ccc(NC(=S)N2CCCN(Cc3ccc(F)cc3)C2)c(C)c1 the results were hERG protect inactive, Kir21 inh inactive, KCNQ1 block inactive, KCNK3 inh inactive, KCNQ1 act inactive and KCNK9 inh inactive.
For CCCCC(=O)Nc1ccc(F)c(Cl)c1 the results were hERG protect inactive, Kir21 inh inactive, KCNQ1 block inactive, KCNK3 inh inactive, KCNQ1 act inactive and KCNK9 inh inactive.
Screening CC(C)C(NC(=O)C1(NC(=O)OCc2ccccc2)CCCC1)C(=O)O (stereo not drawn) returned KCNK3 inh inactive.
Brc1nnc2n1-c1ccccc1Sc1ccccc1-2 was read as hERG protect inactive, Kir21 inh -6.02, KCNQ1 block inactive, KCNK3 inh inactive, KCNQ1 act inactive and KCNK9 inh inactive.
CCN(CC)CCN(C(=O)c1ccc2c(c1)CCCC2)c1nc2ccc(C)cc2s1 was read as hERG protect inactive, Kir21 inh inactive, KCNQ1 block 12, KCNK3 inh inactive, KCNQ1 act inactive and KCNK9 inh inactive.
Screening COc1ccc(NC(=O)CN2C(=O)COc3ccc(C)cc32)cc1 returned hERG protect inactive, Kir21 inh inactive, KCNQ1 block inactive, KCNK3 inh inactive, KCNQ1 act inactive and KCNK9 inh inactive.
COc1ccccc1-c1c(C)oc2c(CN3CCN(C)CC3)c(O)ccc2c1=O was read as hERG protect inactive, Kir21 inh inactive, KCNQ1 block inactive, KCNK3 inh inactive, KCNQ1 act inactive and KCNK9 inh inactive.
`CC1CCN(C(=O)c2cc(Cl)ccc2NC(=O)c2ccco2)CC1` gave hERG protect inactive, Kir21 inh inactive, KCNQ1 block inactive, KCNK3 inh inactive, KCNQ1 act inactive and KCNK9 inh inactive.
CC1(C)N=C(N)NC(Nc2cccc(Br)c2)=N1 was read as hERG protect inactive, Kir21 inh inactive, KCNQ1 block inactive, KCNK3 inh inactive, KCNQ1 act 9 and KCNK9 inh inactive.
`COc1cc(/C=C2/C(=O)NN(c3cccc(C)c3)C2=O)ccc1OC(=O)c1ccco1` gave hERG protect inactive, Kir21 inh -6.07, KCNQ1 block inactive, KCNK3 inh inactive, KCNQ1 act inactive and KCNK9 inh inactive.

Screening results deposited in PubChem by Johns Hopkins Ion Channel Center.
